OX1R antag-1 = OX1R (human) antagonism | O43613 | OX1R-expressing cells, FRET antagonist read-out | inhibition, % at 6.6 µM | actives 1.8% (n = 330,000) | AID 485270; in the data active = inhibition mostly above about 38%, no sharp cut-off; inactive = mostly below about 40%
Target sequence (O43613 whole entry, looked up): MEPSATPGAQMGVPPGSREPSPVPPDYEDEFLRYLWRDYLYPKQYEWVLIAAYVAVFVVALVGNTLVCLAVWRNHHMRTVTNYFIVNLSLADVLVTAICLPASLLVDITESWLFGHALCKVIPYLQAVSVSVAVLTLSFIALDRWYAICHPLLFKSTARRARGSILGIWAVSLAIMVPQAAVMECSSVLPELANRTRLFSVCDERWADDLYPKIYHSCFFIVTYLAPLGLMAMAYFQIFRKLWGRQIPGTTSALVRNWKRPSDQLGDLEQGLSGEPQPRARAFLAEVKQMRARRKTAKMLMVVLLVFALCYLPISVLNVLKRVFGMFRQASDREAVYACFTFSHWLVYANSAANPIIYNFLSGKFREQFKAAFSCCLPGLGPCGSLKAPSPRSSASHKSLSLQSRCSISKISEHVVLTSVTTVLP
TRPML3 ag = activates the human TRPML3 channel; Q8TDD5; HEK293 TRPML3-YFP, Fluo-8 calcium fluorescence; 100% = the carbachol control signal; activation, % at 3 µM; actives 0.29% (n = 220,000); AID 1448;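 active = activation above its plate's cutoff, the mean activation of the plate's test wells plus 3 SD, cut at about 12% in these data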
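Material: TRPML3-YFP stable HEK293 cells | Dosing: One concentration, 3 µM nominal, 0.3% DMSO | Timing: 125 s total fluorescence read per well | Technique: Fluo-8 calcium dye fluorescence, ex 470-495, em 515-575 nm | Measure: Percent activation from peak-to-basal fluorescence ratio, scaled between DMSO and carbachol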
CHO parental Ca = counter-screen: ATP calcium response change in parental CHO cells. inhibition, % at 5.6 µM. parental CHO-K1, ATP-induced calcium, Fluo-8 fluorescence. AID 463079. actives 0.63% (n = 330,000);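 active = inhibition above that plate's mean sample inhibition plus 3 SD, cut at about 26% in these data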
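material = parental CHO cells | also added = ATP as calcium-mobilizing challenge | dosing = single point at 5.6 µM | detection = intracellular calcium via Fluo-8 no-wash fluorescent dye | read-out = % inhibition | benchmarks = low control ATP plus DMSO, high control DMSO only | repeats = one well per compound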
zfTRPN1 agonist = zebrafish TRPN1 (NompC) channel agonism. HEK293 zebrafish TRPN1-YFP, Fluo-8 calcium fluorescence; 100% = response to 87 µM carbachol. activation, % at 3 µM. actives 0.18% (n = 220,000). AID 1424;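 active = activation above its plate's cutoff, the mean activation of test wells on that plate plus 3 SD, cut at about 19% in these data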
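System: zebrafish TRPN1-YFP in HEK293 cells / Dosing: 3 µM single point / Timing: dye loading 1 h at 37 °C, then 30 min room temperature / Signal: Fluo-8 calcium fluorescence, excitation 470-495 nm, emission 515-575 nm / Read-out basis: percent activation from peak over basal fluorescence ratio, control-normalized / Control set: high carbachol 87 µM, low DMSO alone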
OX1R antag-2 = blocks the human orexin 1 receptor. O43613. CHO/OX1R cells, Fluo-8 calcium fluorescence, orexin A. inhibition, % at 5 µM. actives 0.43% (n = 330,000);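 active = inhibition above its plate's threshold, mean inhibition of all tested compounds on the plate plus 3 SD, cut at about 37% in these data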
TRPN1 counter = activates zebrafish TRPN1, counter-screen for TRPML3 agonists. shares compounds with TRPML3 ag. actives 10% (n = 310). activation, % at 3 µM. HEK293 zebrafish TRPN1-YFP, Fluo-8 calcium fluorescence; scaled: carbachol wells 100%, DMSO wells 0%;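 active = mean activation over replicates above a set limit taken from the earlier TRPN1 channel primary screen, cut at about 19% in these data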
TRPML3 ag conf = confirmation of human TRPML3 channel agonists | activation, % at 3 µM | shares compounds with TRPML3 ag | actives 80% (n = 310) | HEK293 TRPML3-YFP, Fluo-8 calcium fluorescence; 100% set by carbachol, 0% by DMSO;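 active = activation above a set limit derived from the earlier primary screen, cut at about 12% in these data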
Hits are given with their value; . = inactive; / = no result given. A selection: hits, their analogues and other compounds. The true share with any hit is near 2.5%.

SMILES	OX1R antag-1	TRPML3 ag	CHO parental Ca	zfTRPN1 agonist	OX1R antag-2	TRPN1 counter	TRPML3 ag conf
Cc1cc(C(=O)O)cc(S(=O)(=O)Nc2ccccc2C(=O)NC(C)c2ccccc2)c1C (stereo not given)	.	/	.	/	.	/	/
O=C(NC(NC1CCS(=O)(=O)C1)C(=O)c1cccs1)c1ccccc1 (stereo not given)	.	.	.	.	.	/	/
O=C(Nc1ccc(N2CCN(C(=O)c3ccccc3)CC2)c(Cl)c1)c1ccco1	.	.	.	.	.	/	/
COc1nc(N(C)S(=O)(=O)c2ccc(C)cc2)nc(C)c1Br	.	/	.	/	.	/	/
CCn1c2ccccc2c2cc(/C=N/NC(=O)c3cc(O)cc(O)c3)ccc21	.	.	.	.	.	/	/
N#C/C(=C\c1cn(CCOc2ccccc2)c2ccccc12)C(=O)NCC1CCCO1 (stereo not given)	.	25.1	.	.	.	.	.
CCOc1ccc(CN2CCN(CCCc3ccccc3)CC2CCO)cc1 (stereo not given)	.	/	.	/	.	/	/
O=[N+]([O-])c1ccccc1CS(=O)(=O)c1ccccc1	.	/	.	/	.	/	/
O=C(NNc1c(F)c(F)cc(F)c1F)C1CCN(S(=O)(=O)c2ccccc2F)CC1	.	/	.	/	.	/	/
Cc1ccc(Sc2ccc([N+](=O)[O-])cc2[N+](=O)[O-])nc1	.	.	.	.	.	/	/
Cc1ccc2c(c1)[C@@H]1CN(C)CC[C@@H]1N2S(=O)(=O)c1ccc(F)cc1	.	.	.	.	.	/	/
c1ccc2c(c1)OCCOCCOCCOCCOCCOc1ccccc1OCCOCCOCCO2	.	11.6	.	.	.	25.0	.
CCOC(=O)c1c(-c2ccccc2)c2cc(OC)ccc2n1CCCN(C)C	.	/	.	/	.	/	/
COc1cc2c(cc1NC(=O)CCCN1C(=O)CCC1=O)oc1ccccc12	.	.	.	.	.	/	/
CC1=C/C(=N\OS(=O)(=O)c2ccccc2)C(C)=CC1=O	102.3	13.3	82.0	.	93.0	20.2	41.6
CNC(=O)c1cc(S(=O)(=O)NCc2ccncc2)ccc1OC	.	/	.	/	.	/	/
COc1c(C)cccc1C(=O)NCCCNC(=O)c1ccc(C)nc1	.	/	.	/	.	/	/
COc1cccc(C2NC(=O)CCC2[N+](=O)[O-])c1 (stereo not given)	.	/	.	/	.	/	/
CC1=C(C)/C(=N\OS(=O)(=O)c2ccc(C)cc2)C=CC1=O	81.6	13.9	67.5	.	57.5	.	14.3
Cc1ccc(S(=O)(=O)N2CC3CCCC2C3)cc1 (stereo not given)	.	33.2	.	.	.	.	38.9
O=C(Nc1ccn(-c2ccccc2)n1)c1ccc(S(=O)(=O)N2CCCCCC2)cc1	.	53.4	.	.	.	.	60.6
COc1ccc(S(=O)(=O)N2CCCCCC2)cc1NC(=O)CCCOc1ccccc1	.	/	.	/	.	/	/
COc1ccc(NC(=O)CSc2nc3ccncc3[nH]2)c(OC)c1	.	/	.	/	.	/	/
Cc1cc(N2C(=O)C3C4c5ccccc5C(c5ccccc54)C3C2=O)no1 (stereo not given)	.	12.9	.	.	.	.	.
CC(c1ccccc1)C1CC(=O)N(C2CCCCC2)C1=O (stereo not given)	.	26.6	.	.	.	.	25.4
CCOC(=O)c1ccc(NC(=O)c2c(N)n(C)c(=O)n(C)c2=O)cc1	.	/	.	/	.	/	/
COc1ccccc1C1(CC(=O)N2CCCCC2)CCOC(C(C)C)C1 (stereo not given)	.	13.6	.	.	.	.	.
O=C(Nc1ccc(F)cc1Cl)c1ccc2c(=O)n3c(nc2c1)CCC3	.	/	.	/	.	/	/
CC1=CC(C)(C)N(C(=O)CSc2nnc(-c3ccc(C)cc3)o2)c2ccc(C)cc21	.	61.8	.	.	.	.	48.6
C=CCN1C(=O)/C(=C/c2ccc(OC(C)=O)c(OCC)c2[N+](=O)[O-])SC1=S	/	12.2	/	.	/	19.2	.
